Reference: ChEMBL document CHEMBL4689842, “EUbOPEN Chemogenomics Library wave 1” (2021)

What was measured:
HEK-293T = assay: Incucyte cell viability with HEK293T; assay type: toxicity, cell-based; settings: human, 10 µM, compound concentration 10 uM; further: filed as whole numbers so only -1 and 0 and 1 occur
U2OS = assay: Multiplex assay against U2OS; assay type: toxicity, cell-based; settings: human
Outline: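 At seeding, live cells were stained with Hoechst33342, BioTracker Green Microtubule Cytoskeleton Dye, MitoTracker Red and Annexin V Alexa Fluor 680. After compound addition they were imaged on a CQ1 microscope at 37°C and 5% CO2, and CellPathfinder machine-learning gating sorted them into Hoechst high-intensity objects or normal cells, with normal cells further split into healthy, pyknosed or fragmented nuclei and pyknosed cells into mitotic or apoptotic. Tubulin, mitochondrial-mass and membrane-permeability phenotypes are given as per cents of cells with healthy nuclei.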

[1] = 12 h, 1 µM, compound concentration 1 uM, replicate 1
[2] = 12 h, 1 µM, compound concentration 1 uM, replicate 2
[3] = 12 h, 10 µM, compound concentration 10 uM, replicate 1
[4] = 12 h, 10 µM, compound concentration 10 uM, replicate 2
[5] = 24 h, 1 µM, compound concentration 1 uM, replicate 1
[6] = 24 h, 1 µM, compound concentration 1 uM, replicate 2
[7] = 24 h, 10 µM, compound concentration 10 uM, replicate 1
[8] = 24 h, 10 µM, compound concentration 10 uM, replicate 2

Cc1cn(-c2cc(NC(=O)c3ccc4c(c3)CN(c3cncnc3)C[C@@H]4C)cc(C(F)(F)F)c2)cn1
Growth Rate (HEK-293T; 6 h, replicate number 1, timepoint 6 hours): 0 | Growth Rate (HEK-293T; 12 h, replicate number 1, timepoint 12 hours): 0 | Growth Rate (HEK-293T; 18 h, replicate number 1, timepoint 18 hours): 0 | Growth Rate (HEK-293T; 24 h, replicate number 1, timepoint 24 hours): 0 | Population Apoptotic (%) (U2OS; [1]): 56% | Population Healthy Nuclei (%) (U2OS; [1]): 81% | Population Hoechst High Intensity Objects (%) (U2OS; [1]): 7% | Population Membrane Permeable-Phenotype (%) (U2OS; [1]): 6% | Population Mitochondria Different-Phenotype (%) (U2OS; [1]): 23% | Population Mitotic Cells (%) (U2OS; [1]): 43% | Population Normal (%) (U2OS; [1]): 92% | Population Pyknosed Nuclei (%) (U2OS; [1]): 11% | Population Tubulin-Different-Phenotype (%) (U2OS; [1]): 33% | Total Cell Count (U2OS; [1]): 149 | Population Apoptotic (%) (U2OS; [2]): 0% | Population Fragmented Nuclei (%) (U2OS; [2]): 7% | Population Healthy Nuclei (%) (U2OS; [2]): 86% | Population Hoechst High Intensity Objects (%) (U2OS; [2]): 16% | Population Membrane Permeable-Phenotype (%) (U2OS; [2]): 11% | Population Mitochondria Different-Phenotype (%) (U2OS; [2]): 30% | Population Mitotic Cells (%) (U2OS; [2]): 100% | Population Normal (%) (U2OS; [2]): 83% | Population Pyknosed Nuclei (%) (U2OS; [2]): 6% | Population Tubulin-Different-Phenotype (%) (U2OS; [2]): 19% | Total Cell Count (U2OS; [2]): 116 | Population Apoptotic (%) (U2OS; [3]): 33% | Population Fragmented Nuclei (%) (U2OS; [3]): 7% | Population Healthy Nuclei (%) (U2OS; [3]): 84% | Population Hoechst High Intensity Objects (%) (U2OS; [3]): 3% | Population Membrane Permeable-Phenotype (%) (U2OS; [3]): 40% | Population Mitochondria Different-Phenotype (%) (U2OS; [3]): 17% | Population Mitotic Cells (%) (U2OS; [3]): 66% | Population Normal (%) (U2OS; [3]): 96% | Population Pyknosed Nuclei (%) (U2OS; [3]): 7% | Population Tubulin-Different-Phenotype (%) (U2OS; [3]): 16% | Total Cell Count (U2OS; [3]): 198 | Population Apoptotic (%) (U2OS; [4]): 66% | Population Fragmented Nuclei (%) (U2OS; [4]): 10% | Population Healthy Nuclei (%) (U2OS; [4]): 87% | Population Hoechst High Intensity Objects (%) (U2OS; [4]): 15% | Population Membrane Permeable-Phenotype (%) (U2OS; [4]): 24% | Population Mitochondria Different-Phenotype (%) (U2OS; [4]): 26% | Population Mitotic Cells (%) (U2OS; [4]): 33% | Population Normal (%) (U2OS; [4]): 84% | Population Pyknosed Nuclei (%) (U2OS; [4]): 3% | Population Tubulin-Different-Phenotype (%) (U2OS; [4]): 17% | Total Cell Count (U2OS; [4]): 118 | Population Apoptotic (%) (U2OS; [5]): 45% | Population Fragmented Nuclei (%) (U2OS; [5]): 6% | Population Healthy Nuclei (%) (U2OS; [5]): 83% | Population Hoechst High Intensity Objects (%) (U2OS; [5]): 3% | Population Membrane Permeable-Phenotype (%) (U2OS; [5]): 6% | Population Mitotic Cells (%) (U2OS; [5]): 55% | Population Normal (%) (U2OS; [5]): 96% | Population Pyknosed Nuclei (%) (U2OS; [5]): 9% | Population Tubulin-Different-Phenotype (%) (U2OS; [5]): 42% | Total Cell Count (U2OS; [5]): 210 | Population Apoptotic (%) (U2OS; [6]): 42% | Population Fragmented Nuclei (%) (U2OS; [6]): 9% | Population Healthy Nuclei (%) (U2OS; [6]): 85% | Population Hoechst High Intensity Objects (%) (U2OS; [6]): 6% | Population Membrane Permeable-Phenotype (%) (U2OS; [6]): 12% | Population Mitochondria Different-Phenotype (%) (U2OS; [6]): 26% | Population Mitotic Cells (%) (U2OS; [6]): 57% | Population Normal (%) (U2OS; [6]): 93% | Population Pyknosed Nuclei (%) (U2OS; [6]): 5% | Population Tubulin-Different-Phenotype (%) (U2OS; [6]): 34% | Total Cell Count (U2OS; [6]): 143 | Population Apoptotic (%) (U2OS; [7]): 42% | Population Fragmented Nuclei (%) (U2OS; [7]): 6% | Population Healthy Nuclei (%) (U2OS; [7]): 85% | Population Hoechst High Intensity Objects (%) (U2OS; [7]): 4% | Population Membrane Permeable-Phenotype (%) (U2OS; [7]): 28% | Population Mitochondria Different-Phenotype (%) (U2OS; [7]): 14% | Population Mitotic Cells (%) (U2OS; [7]): 57% | Population Normal (%) (U2OS; [7]): 95% | Population Pyknosed Nuclei (%) (U2OS; [7]): 7% | Population Tubulin-Different-Phenotype (%) (U2OS; [7]): 12% | Total Cell Count (U2OS; [7]): 254 | Population Apoptotic (%) (U2OS; [8]): 22% | Population Fragmented Nuclei (%) (U2OS; [8]): 8% | Population Healthy Nuclei (%) (U2OS; [8]): 84% | Population Hoechst High Intensity Objects (%) (U2OS; [8]): 6% | Population Membrane Permeable-Phenotype (%) (U2OS; [8]): 20% | Population Mitochondria Different-Phenotype (%) (U2OS; [8]): 22% | Population Mitotic Cells (%) (U2OS; [8]): 77% | Population Normal (%) (U2OS; [8]): 93% | Population Tubulin-Different-Phenotype (%) (U2OS; [8]): 10% | Total Cell Count (U2OS; [8]): 128
